Values after ≈ are worked out from the molar mass of the structure shown.
Assays:
HepG2 = test: Cytotoxicity against human HepG2 cells assessed as reduction in cell viability after 24 hrs by MTT assay; type: functional, cell-based; conditions: HepG2, 24 h
Outline: (§1)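 Cells were grown in DMEM with 10% FBS, 2 mM L-glutamine and 40 μg/mL gentamicin, seeded at about 5 × 10^4 cells/mL, and allowed 24 h adaptation (37 °C, 5% CO2). Peptides were then added for 24 h as 2-fold dilutions (open 256–0.5, closed 512–1 μg/mL), closed form handled under dim light. MTT was given for 4 h, formazan dissolved in DMSO and read at 570 nm. Four repetitions; IC50 extrapolated from viability curves.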

[1] = Therapeutic index, ratio of HC50 for human RBC to MIC for Bacillus subtilis DSM 347; type: toxicity; conditions: human red blood cells versus Bacillus subtilis DSM 347
Outline: (§2)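 Ratio of HC50 (RBC) to HeLa IC50 or to MIC against B. subtilis or E. coli; values measured in mg/mL and recalculated to μM, 2-fold dilution without curve fitting, accuracy within a factor of 2.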

[2] = Cytotoxicity against human MOR cells assessed as reduction in cell viability after 24 hrs by MTT assay; type: functional, cell-based; outline: as §1
[3] = Cytotoxicity against human doxorubicin-resistant MOR cells assessed as reduction in cell viability after 24 hrs by MTT assay; type: functional, cell-based; outline: as §1
Bacillus subtilis = test: Antimicrobial activity against Bacillus subtilis DSM 347 after 22 hrs by resazurin dye based spectrophotometry; type: functional; conditions: DSM 347, 22 h
Outline: (§3)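 2-fold broth microdilution in Mueller–Hinton medium; peptide stocks 1024 μg/mL in 50% ethanol. Exponential-phase cultures diluted to OD550 0.2, then 1:100 (B. subtilis) or 1:1000 (E. coli), giving 5 × 10^5 CFU/mL per well. Incubated 22 h, 37 °C, static; then resazurin (0.2 mg/mL solution) added for 2 h at 37 °C, read visually and spectrophotometrically. Tested in both photoforms.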

Escherichia coli = test: Antimicrobial activity against Escherichia coli DSM 1103 after 22 hrs by resazurin dye based spectrophotometry; type: functional; conditions: DSM 1103, 22 h; outline: as §3
HeLa = test: Cytotoxicity against human HeLa cells assessed as reduction in cell viability after 24 hrs by MTT assay; type: functional, cell-based
Outline: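 HeLa cells seeded at about 5 × 10^4 cells/mL in DMEM with 10% FBS, 2 mM glutamine, gentamicin; 24 h adaptation (37 °C, 5% CO2), then 24 h peptide exposure. MTT 4 h, formazan in DMSO read at 570 nm. 2-fold series 256–0.5 (open) or 512–1 μg/mL (closed), four repetitions; IC50 extrapolated from killing curves. Closed form handled in dim light.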

[4] = Therapeutic index, ratio of HC50 for human RBC to MIC for Escherichia coli DSM 1103; type: toxicity; conditions: human red blood cells versus Escherichia coli DSM 1103; outline: as §2
[5] = Selective ratio of HC50 for human RBC to IC50 for human HeLa cells; type: toxicity; conditions: human red blood cells versus HeLa cells; outline: as §2
MCF7 = test: Cytotoxicity against human MCF7 cells assessed as reduction in cell viability after 24 hrs by MTT assay; type: functional, cell-based; conditions: MCF7, 24 h; outline: as §1
[6] = Hemolytic activity against human RBC assessed as hemolysis after 30 mins by colorimetric method; type: ADME, cell-based, Erythrocyte; conditions: human red blood cells (erythrocytes)
Outline: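 Human erythrocytes washed twice in isotonic 172 mM Tris-HCl, pH 7.6; peptides dissolved in DMSO, diluted in buffer, two independent 10-step 2-fold series from 256 or 192 μg/mL. HC50 extrapolated as 50% hemolysis concentration.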

MIA PaCa-2 = test: Cytotoxicity against human MIAPaCa2 cells assessed as reduction in cell viability after 24 hrs by MTT assay; type: functional, cell-based; conditions: MIA PaCa-2, 24 h; outline: as §1

SMILES	IC50 (HepG2) [µM]	selectivity ratio [1]	IC50 [2] [µM]	IC50 [3] [µM]	MIC (Bacillus subtilis) [µM]	MIC (Escherichia coli) [µM]	IC50 (HeLa) [µM]	selectivity ratio [4]	selectivity ratio [5]	IC50 (MCF7) [µM]	HC50 at 0.5 h [6] [µM]	IC50 (MIA PaCa-2) [µM]
CC(C)[C@@H]1NC(=O)C2=CC3=C4CCCC4=C4C=C(S[C@]4(C)[C@@]3(C)S2)C(=O)[C@H]2CCCN2C(=O)[C@H](C(C)C)NC(=O)[C@H](CCCN)NC(=O)[C@H]([C@H](O)C(C)C)NC(=O)[C@@H]2CCCN2C(=O)[C@@H](Cc2ccccc2)NC(=O)[C@H](C(C)C)NC(=O)[C@H](CCCN)NC1=O	100	21.3	150	100	9 (≈ 11.5 µg/mL)	100 (≈ 128 µg/mL)	150	2	1.3	150	200	150
Cc1sc2cc1C1=C(CCC1)c1cc(sc1C)C(=O)[C@H]1CCCN1C(=O)[C@H](C(C)C)NC(=O)[C@H](CCCN)NC(=O)[C@H]([C@H](O)C(C)C)NC(=O)[C@@H]1CCCN1C(=O)[C@@H](Cc1ccccc1)NC(=O)[C@H](C(C)C)NC(=O)[C@H](CCCN)NC(=O)[C@H](C(C)C)NC2=O	5	6.7	5	5	3 (≈ 3.85 µg/mL)	50 (≈ 64.1 µg/mL)	9	0.4	2.2	6	20	6

— ChEMBL document CHEMBL4257585, “Structure-Activity Relationships of Photoswitchable Diarylethene-Based β-Hairpin Peptides as Membranolytic Antimicrobial and Anticancer Agents” (J Med Chem, 2018)
